# Results taken from ChEMBL document CHEMBL1147748, “Overlapping, nonidentical binding sites of different classes of nonpeptide antagonists for the human gonadotropin-releasing hormone receptor” (J Med Chem, 2006).
# pIC50: −log10 of the molar value.
# Experiments:
# [1] = target: Gonadotropin-releasing hormone receptor (Homo sapiens, UniProt P30968, Y290L); experiment: Displacement of [125I]-His5, D-Tyr6]GnRH from mutant GnRHR, GnRHR Y290L
# [2] = target: Gonadotropin-releasing hormone receptor (Homo sapiens, UniProt P30968, E295K); experiment: Displacement of [125I]-His5, D-Tyr6]GnRH from mutant GnRHR, GnRHR E295K
# Sequence of Gonadotropin-releasing hormone receptor (Homo sapiens, UniProt P30968, E295K) (P30968 whole entry E295K): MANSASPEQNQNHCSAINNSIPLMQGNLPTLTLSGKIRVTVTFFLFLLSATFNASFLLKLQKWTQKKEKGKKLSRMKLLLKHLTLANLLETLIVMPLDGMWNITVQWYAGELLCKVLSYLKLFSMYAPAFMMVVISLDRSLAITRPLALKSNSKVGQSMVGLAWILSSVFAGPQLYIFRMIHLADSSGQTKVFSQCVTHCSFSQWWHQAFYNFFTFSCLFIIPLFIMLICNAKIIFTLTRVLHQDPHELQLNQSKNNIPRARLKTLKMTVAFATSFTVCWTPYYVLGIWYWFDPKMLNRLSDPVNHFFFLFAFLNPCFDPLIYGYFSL
# Method in brief: (§1)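 Human GnRH-R (wild type or site-directed point mutant) was transiently expressed in COS-7 cells by electroporation, with cells cultured 36-48 h before membranes were prepared. Membranes (5-20 µg per point) were incubated 2 h at room temperature with 0.3 nM tracer and varying competitor in HEPES pH 7.5, 150 mM NaCl, 0.1% BSA, then filtered and counted.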
# [3] = target: Gonadotropin-releasing hormone receptor (Homo sapiens, UniProt P30968, E295Q); experiment: Displacement of [125I]-His5, D-Tyr6]GnRH from mutant GnRHR, GnRHR E295Q; method in brief: as §1
# Sequence of Gonadotropin-releasing hormone receptor (Homo sapiens, UniProt P30968, E295Q) (P30968 whole entry E295Q): as the sequence (P30968 whole entry E295K) above, with K295Q counted along it
# [4] = target: Gonadotropin-releasing hormone receptor (Homo sapiens, UniProt P30968, N305D); experiment: Displacement of [125I]-His5, D-Tyr6]GnRH from mutant GnRHR, GnRHR N305D; method in brief: as §1
# Sequence of Gonadotropin-releasing hormone receptor (Homo sapiens, UniProt P30968, N305D) (P30968 whole entry N305D): as the sequence (P30968 whole entry E295K) above, with K295E, N305D counted along it
# [5] = target: Gonadotropin-releasing hormone receptor (Homo sapiens, UniProt P30968, H306E); experiment: Displacement of [125I]-His5, D-Tyr6]GnRH from mutant GnRHR, GnRHR H306E; method in brief: as §1
# Sequence of Gonadotropin-releasing hormone receptor (Homo sapiens, UniProt P30968, H306E) (P30968 whole entry H306E): as the sequence (P30968 whole entry E295K) above, with K295E, H306E counted along it
# [6] = target: Gonadotropin-releasing hormone receptor (Homo sapiens, UniProt P30968, Y284F); experiment: Displacement of [125I]-His5, D-Tyr6]GnRH from mutant GnRHR, GnRHR Y284F
# Sequence of Gonadotropin-releasing hormone receptor (Homo sapiens, UniProt P30968, Y284F) (P30968 whole entry Y284F): as the sequence (P30968 whole entry E295K) above, with Y284F, K295E counted along it
# [7] = target: Gonadotropin-releasing hormone receptor (Homo sapiens, UniProt P30968, S118N); experiment: Displacement of [125I]-His5, D-Tyr6]GnRH from mutant GnRHR, GnRHR S118N
# Sequence of Gonadotropin-releasing hormone receptor (Homo sapiens, UniProt P30968, S118N) (P30968 whole entry S118N): as the sequence (P30968 whole entry E295K) above, with S118N, K295E counted along it
# [8] = target: Gonadotropin-releasing hormone receptor (Homo sapiens, UniProt P30968, S124A); experiment: Displacement of [125I]-His5, D-Tyr6]GnRH from mutant GnRHR, GnRHR S124A
# Sequence of Gonadotropin-releasing hormone receptor (Homo sapiens, UniProt P30968, S124A) (P30968 whole entry S124A): as the sequence (P30968 whole entry E295K) above, with S124A, K295E counted along it
# [9] = target: Gonadotropin-releasing hormone receptor (Homo sapiens, UniProt P30968, S186D); experiment: Displacement of [125I]-His5, D-Tyr6]GnRH from mutant GnRHR, GnRHR S186D
# Sequence of Gonadotropin-releasing hormone receptor (Homo sapiens, UniProt P30968, S186D) (P30968 whole entry S186D): as the sequence (P30968 whole entry E295K) above, with S186D, K295E counted along it
# [10] = target: Gonadotropin-releasing hormone receptor (Homo sapiens, UniProt P30968, S203Q); experiment: Displacement of [125I]-His5, D-Tyr6]GnRH from mutant GnRHR, GnRHR S203Q
# Sequence of Gonadotropin-releasing hormone receptor (Homo sapiens, UniProt P30968, S203Q) (P30968 whole entry S203Q): as the sequence (P30968 whole entry E295K) above, with S203Q, K295E counted along it
# [11] = target: Gonadotropin-releasing hormone receptor (Homo sapiens, UniProt P30968, Y290F); experiment: Displacement of [125I]-His5, D-Tyr6]GnRH from mutant GnRHR, GnRHR Y290F
# Sequence of Gonadotropin-releasing hormone receptor (Homo sapiens, UniProt P30968, Y290F) (P30968 whole entry Y290F): as the sequence (P30968 whole entry E295K) above, with Y290F, K295E counted along it
# Sequence of Gonadotropin-releasing hormone receptor (Homo sapiens, UniProt P30968, Y290L) (P30968 whole entry Y290L): as the sequence (P30968 whole entry E295K) above, with Y290L, K295E counted along it
SMILES,pIC50 [1],pIC50 [2],pIC50 [3],pIC50 [4],pIC50 [5],pIC50 [6],pIC50 [7],pIC50 [8],pIC50 [9],pIC50 [10],pIC50 [11]
CC(C)C[C@H](NC(=O)[C@@H](Cc1ccc(O)cc1)NC(=O)[C@H](Cc1c[nH]cn1)NC(=O)[C@H](CO)NC(=O)[C@H](Cc1c[nH]c2ccccc12)NC(=O)[C@H](Cc1c[nH]cn1)NC(=O)[C@@H]1CCC(=O)N1)C(=O)N[C@@H](CCCN=C(N)N)C(=O)N1CCC[C@H]1C(=O)NCC(N)=O,6.02,8.51,8.62,7.39,7.28,8.55,8.96,8.41,8.51,8.54,7.31
COc1c(C)cc(-c2[nH]c3ccc(C(C)(C)C(=O)N(CC(C)C)CC(C)C)cc3c2[C@H](C)CNCCc2ccccc2)cc1C,6.69,8.02,7.82,7.33,7.31,7.54,7.20,7.67,7.95,7.80,7.40
